Results reported in ChEMBL document CHEMBL1147923, “Synthesis, docking studies and anti-inflammatory activity of 4,5,6,7-tetrahydro-2H-indazole derivatives” (Bioorg Med Chem, 2007).
Active and inactive are the calls of the source.

Key:
Rattus norvegicus [1] = assay: Toxicity in arthritic Wistar rat assessed as gastric ulcerogenic response at 10 mg/kg, po; assay type: organism-based, Stomach; set-up: dose 10 mg/kg, route oral; details: in vivo
Summary of the method: (§1)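 Arthritis induced as for adjuvant model. Two days later rats fasted overnight, then dosed orally (10 ml/kg) or with vehicle; indomethacin 10 mg/kg po as positive control. Rats killed 4 h later, stomachs opened along greater curvature. Ulcer index taken as summed lesion length (mm) in gastric mucosa.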

Rattus norvegicus [2] = assay: Antiinflammatory activity against Freund's adjuvant-induced arthritis in Wistar rat assessed as reduction in joint size at 100 mg/kg, po; assay type: functional, organism-based; set-up: dose 100 mg/kg
Summary of the method: (§2)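 Arthritis induced by Freund's adjuvant injected into right paw; after 3 days paw height, paw width and joint width re-measured (day 0) and rats randomised. Dosed once daily for 3 further days (days 1–3), orally at 10 ml/kg or ip at 2 ml/kg, in vehicle 10% DMSO/10% Tween 80/80% water. Measurements taken at baseline, day 0 and days 1–4, compared with vehicle group.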

Rattus norvegicus [3] = assay: Antiinflammatory activity against Freund's adjuvant-induced arthritis in Wistar rat assessed as reduction in paw width at 10 mg/kg, po; assay type: functional, organism-based; set-up: dose 10 mg/kg; summary of the method: as §2
Rattus norvegicus [4] = assay: Antiinflammatory activity against Freund's adjuvant-induced arthritis in Wistar rat assessed as reduction in paw width at 100 mg/kg, po; assay type: functional, organism-based; set-up: dose 100 mg/kg; summary of the method: as §2
Rattus norvegicus [5] = assay: Antiinflammatory activity against Freund's adjuvant-induced arthritis in Wistar rat assessed as reduction in joint width at 50 mg/kg, po; assay type: functional, organism-based; set-up: dose 50 mg/kg; summary of the method: as §2
Rattus norvegicus [6] = assay: Antiinflammatory activity against Freund's adjuvant-induced arthritis in Wistar rat assessed as reduction in paw height at 50 mg/kg, po; assay type: functional, organism-based; set-up: dose 50 mg/kg; summary of the method: as §2
Rattus norvegicus [7] = assay: Antiinflammatory activity against Freund's adjuvant-induced arthritis in Wistar rat assessed as reduction in paw height at 10 mg/kg, po; assay type: functional, organism-based; set-up: dose 10 mg/kg; summary of the method: as §2
Rattus norvegicus [8] = assay: Antinociceptive activity in Wistar rat assessed as increase in latency time at 50 mg/kg, ip; assay type: functional, organism-based; set-up: dose 50 mg/kg
Summary of the method: (§3)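 Freund's adjuvant-arthritic rats given ip dosing (10 ml/kg) or vehicle once daily for 4 days. Hot-plate test the day after the last injection at 55 ± 0.5 °C, set for 15–18 s control latency. Latency to hind-paw licking or jump recorded, 60 s cut-off. Each rat tested twice, 30 min apart. Normal rats included as controls.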

Rattus norvegicus [9] = assay: Antiinflammatory activity against Freund's adjuvant-induced arthritis in Wistar rat assessed as reduction in joint size at 100 mg/kg, ip; assay type: functional, organism-based; set-up: dose 100 mg/kg; summary of the method: as §2
Rattus norvegicus [10] = assay: Antiinflammatory activity against Freund's adjuvant-induced arthritis in Wistar rat assessed as reduction in paw width at 100 mg/kg, ip; assay type: functional, organism-based; set-up: dose 100 mg/kg; summary of the method: as §2
Rattus norvegicus [11] = assay: Antiinflammatory activity in Wistar rat assessed as reduction of carrageenan-induced paw oedema; assay type: functional, organism-based
Summary of the method: (§4)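 Overnight-fasted rats dosed orally (10, 50, 100 mg/kg/10 ml) or with vehicle before carrageenan injection into the footpad. Equal volume of saline injected into left hindpaw. Rats killed 4 h later and hind paws cut and weighed. Oedema taken as right minus left paw weight; means ± SEM versus vehicle.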

Rattus norvegicus [12] = assay: Toxicity in arthritic Wistar rat assessed as gastric ulcerogenic response at 100 mg/kg, po; assay type: organism-based, Stomach; set-up: dose 100 mg/kg, route oral; details: in vivo; summary of the method: as §1
Rattus norvegicus [13] = assay: Antiinflammatory activity against Freund's adjuvant-induced arthritis in Wistar rat assessed as reduction in paw height at 100 mg/kg, ip; assay type: functional, organism-based; set-up: dose 100 mg/kg; summary of the method: as §2
Rattus norvegicus [14] = assay: Antinociceptive activity in Wistar rat assessed as increase in latency time at 100 mg/kg, ip; assay type: functional, organism-based; set-up: dose 100 mg/kg; summary of the method: as §3
Rattus norvegicus [15] = assay: Antiinflammatory activity against Freund's adjuvant-induced arthritis in Wistar rat assessed as reduction in paw height at 100 mg/kg, po; assay type: functional, organism-based; set-up: dose 100 mg/kg; summary of the method: as §2
Rattus norvegicus [16] = assay: Antiinflammatory activity against Freund's adjuvant-induced arthritis in Wistar rat assessed as reduction in joint width at 10 mg/kg, po; assay type: functional, organism-based; set-up: dose 10 mg/kg; summary of the method: as §2
Rattus norvegicus [17] = assay: Antiinflammatory activity against Freund's adjuvant-induced arthritis in Wistar rat assessed as reduction in paw width at 50 mg/kg, po; assay type: functional, organism-based; set-up: dose 50 mg/kg; summary of the method: as §2
Rattus norvegicus [18] = assay: Antiinflammatory activity against carrageenan-induced Wistar rat paw oedema at 100 mg/kg, po; assay type: functional, organism-based; set-up: dose 100 mg/kg; summary of the method: as §4
Rattus norvegicus [19] = assay: Antiinflammatory activity against carrageenan-induced Wistar rat paw oedema at 50 mg/kg, po; assay type: functional, organism-based; set-up: dose 50 mg/kg; summary of the method: as §4
Rattus norvegicus [20] = assay: Antiinflammatory activity against carrageenan-induced Wistar rat paw oedema at 10 mg/kg, po; assay type: functional, organism-based; set-up: dose 10 mg/kg; summary of the method: as §4

Structure (SMILES) | Activity (Rattus norvegicus [1]) | Activity (Rattus norvegicus [2]) | Activity (Rattus norvegicus [3]) | Activity (Rattus norvegicus [4]) | Activity (Rattus norvegicus [5]) | Activity (Rattus norvegicus [6]) | Activity (Rattus norvegicus [7]) | Activity (Rattus norvegicus [8]) | Activity (Rattus norvegicus [9]) | Activity (Rattus norvegicus [10]) | Activity (Rattus norvegicus [11]) | Activity (Rattus norvegicus [12]) | Activity (Rattus norvegicus [13]) | Activity (Rattus norvegicus [14]) | Activity (Rattus norvegicus [15]) | Activity (Rattus norvegicus [16]) | Activity (Rattus norvegicus [17]) | Activity (Rattus norvegicus [18]) | Activity (Rattus norvegicus [19]) | Activity (Rattus norvegicus [20])
COc1ccc2c(c1)c(CC(=O)O)c(C)n2C(=O)c1ccc(Cl)cc1 [INDOMETHACIN] | Toxic | – | – | – | – | – | – | – | – | – | – | – | – | – | – | – | – | – | – | –
FC(F)(F)c1ccc(-n2nc3c(c2-c2ccccc2)CCCC3)cc1 | – | inactive | inactive | inactive | inactive | inactive | inactive | Active | Active | Active | Dose-dependent effect | Non-toxic | Active | Active | inactive | inactive | inactive | – | – | –
FC(F)(F)c1ccnc(-n2nc3c(c2-c2ccccc2)CCCC3)n1 | – | inactive | – | inactive | – | – | – | – | inactive | Active | – | Non-toxic | Active | – | Active | – | – | inactive | inactive | inactive
